Rows were chosen to be rich in hits. Some 2.7% of all compounds tested hit in one or more screens of this group.
NR2E3 ag-1: agonists of human nuclear receptor NR2E3. GST-NR2E3/biotin-RetCOR TR-FRET, 1536-well. 320,000 compounds, 0.12% hits. inhibition of corepressor binding, % at 4.78 µM. Q9Y5X4;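 active = percent inhibition above the cutoff of mean plus 3 SD of all tested compounds, set per screening campaign, cut at about 20% in these data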;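 note: 0% = DMSO wells and 100% = biotin wells as full block of FRET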
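Material – GST-tagged NR2E3 plus biotinylated RetCOR corepressor · Quantity – NR2E3 fusion 1.35 nM · Times – 5 h incubation at 4 °C · Medium – pH 7.5 Tris-based buffer · Technique – TR-FRET, Eu(K)-anti-GST donor, streptavidin-D2 acceptor, ex 340, em 617/671 nm · Benchmarks – high control biotin, low control 0.6% DMSO · Format – 1536-well plates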
Rev-erbA mod: modulates human Rev-erb alpha binding to DNA | Rev-erbα–FITC-DNA binding, fluorescence polarization, 90 min | P20393 | AID 1259318 | activity, % at 10 µM | 370,000 compounds, 0.79% hits;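 active = activity above about 14%, limit read from the data; passing the limit was not always enough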;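 note: 0% = DMSO wells with 35 nM protein and 100% = DMSO wells with 750 nM protein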
Target sequence (P20393 whole entry, looked up): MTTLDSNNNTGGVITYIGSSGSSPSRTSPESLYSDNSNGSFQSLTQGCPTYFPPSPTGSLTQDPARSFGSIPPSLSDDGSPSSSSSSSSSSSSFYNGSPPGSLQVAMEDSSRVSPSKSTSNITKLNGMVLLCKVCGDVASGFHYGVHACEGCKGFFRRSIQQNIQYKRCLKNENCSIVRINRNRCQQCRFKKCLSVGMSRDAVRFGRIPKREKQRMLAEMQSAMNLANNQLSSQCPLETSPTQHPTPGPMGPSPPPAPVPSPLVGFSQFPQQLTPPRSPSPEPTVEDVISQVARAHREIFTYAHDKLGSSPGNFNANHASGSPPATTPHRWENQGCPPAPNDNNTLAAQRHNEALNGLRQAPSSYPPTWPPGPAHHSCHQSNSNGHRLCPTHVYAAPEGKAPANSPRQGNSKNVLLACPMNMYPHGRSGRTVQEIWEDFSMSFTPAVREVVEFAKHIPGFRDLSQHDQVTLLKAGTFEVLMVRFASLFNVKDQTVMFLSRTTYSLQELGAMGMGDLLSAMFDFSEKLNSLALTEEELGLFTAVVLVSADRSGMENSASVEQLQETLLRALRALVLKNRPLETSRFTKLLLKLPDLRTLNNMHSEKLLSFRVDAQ
MC4R antag cAMP: human MC4R antagonism in cAMP assay; P32245; MC4R-expressing cells, MTII-stimulated cAMP, LANCE TR-FRET; inhibition, % at 6.5 µM; 360,000 compounds, 0.48% hits; AID 540295;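 active = inhibition above its plate's cutoff, the mean of tested wells on that plate plus 3 SD, cut at about 29% in these data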;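 note: 0% = Melanotan II alone and 100% = Melanotan II plus saturating MCL0020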
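System: U2OS-MC4R stable cell line; Technique: Eu-cAMP/anti-cAMP TR-FRET, emission 671 nm; Repeats: single well per compound; Also added: Melanotan II; Dosing: one concentration, 6.5 µM nominal; Schedule: 30-min compound, 1-h challenge, 1-h detection, room temperature.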
PG9 binder: small molecules binding HIV-1 gp120 antibody PG9. 360,000 compounds, 0.43% hits. TR-FRET gp120-PG9 antibody binding. inhibition, % at 6.7 µM. AID 624416; in the data active = inhibition above about 8.5%
NR2E3 ag-2: agonists of human NR2E3 nuclear receptor | CHO-S Gal4-NCOR/VP16-NR2E3 two-hybrid, luciferase | inhibition of corepressor binding, % at 3.98 µM | 360,000 compounds, 0.35% hits | AID 602229;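 active = inhibition above the mean of all tested compounds plus 3 SD, cut at about 70% in these data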;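 note: 0% = DMSO with NR2E3 transfected cells and 100% = cells lacking NR2E3 construct; higher means lower luciferase signal from less NR2E3 corepressor binding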
MC4R ag barr: agonists of human melanocortin 4 receptor (MC4R) beta-arrestin; 360,000 compounds, 0.98% hits; P32245; U2OS MC4R beta-arrestin complementation, luminescence; percent of melanotan II response, DMSO zero; activation, % at 8.9 µM; AID 540308;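 active = activation above a per-plate cutoff, the mean activation of sample wells on that plate plus 3 SD, cut at about 8% in these data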
NR1D1 mod conf: confirmation of modulators of human Rev-erb alpha DNA binding; Rev-erb alpha FITC-DNA binding, fluorescence polarization, 90 min; activation, % at 25 µM; 3,000 compounds, 61% hits; shares compounds with Rev-erbA mod;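 active = activation at or above a set limit, or at least 3 SD above the negative control mean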;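 note: 0% = 35 nM protein with DMSO and 100% = 750 nM protein high control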
RORg DNA counter: affects RORgamma DNA binding in a Rev-erb alpha counter-screen; shares compounds with Rev-erbA mod; purified RORgamma protein-FITC-DNA binding, fluorescence polarization; IC50, µM; 910 compounds, 8% hits; AID 1259320;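 active = Compounds whose fitted half-maximal concentration for disrupting protein-DNA binding is below 10 micromolar; the record names Rev-erb in its text, so the target is in doubt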
Starred values were filed as active, the others as inactive.

For O=C(COc1ncnc2c(Cl)cc(Cl)cc12)NCCC1=CCCCC1 the results were NR2E3 ag-1 7, Rev-erbA mod 22*, MC4R antag cAMP 1, PG9 binder -1, NR2E3 ag-2 -5, MC4R ag barr 0 and NR1D1 mod conf 16.
For CC1=C(C)CC(C(=O)Nc2cccc([N+](=O)[O-])c2)C(C(=O)O)C1 (centres undefined) the results were NR2E3 ag-1 2, Rev-erbA mod -2, MC4R antag cAMP -4, PG9 binder -2, NR2E3 ag-2 -13 and MC4R ag barr -2.
`Cc1ccc(N(Cc2cc3ccc(C)cc3[nH]c2=O)S(=O)(=O)c2ccccc2)c(C)c1` gave NR2E3 ag-1 2, Rev-erbA mod 15*, MC4R antag cAMP -2, PG9 binder -1, NR2E3 ag-2 -33, MC4R ag barr -1 and NR1D1 mod conf 9.
O=C(OCc1ccc([N+](=O)[O-])cc1)c1cnc(Cl)c(Cl)c1 was read as NR2E3 ag-1 3, Rev-erbA mod 3, MC4R antag cAMP 12, PG9 binder 0, NR2E3 ag-2 -14 and MC4R ag barr -2.
Screening CCOC(=O)c1nn(-c2ccc(C)cc2)c(=O)cc1OCC(=O)Nc1cc(C)ccc1OC returned NR2E3 ag-1 2, Rev-erbA mod 2, MC4R antag cAMP 4, PG9 binder -1, NR2E3 ag-2 8 and MC4R ag barr -3.
`Oc1ccc(/C=N/N2CCN(C3c4ccccc4-c4ccccc43)CC2)c(O)c1` gave NR2E3 ag-1 0, Rev-erbA mod 5, MC4R antag cAMP 3, PG9 binder -3, NR2E3 ag-2 -6 and MC4R ag barr 7.
CCCCCCn1cnc2c(c1=O)c1nc3ccccc3nc1n2Cc1cccs1 was read as NR2E3 ag-1 -1, Rev-erbA mod 31*, MC4R antag cAMP 1, PG9 binder 3, NR2E3 ag-2 -17, MC4R ag barr 1 and NR1D1 mod conf 9.
Screening CCOc1ccc(-c2csc(NC(=O)c3cccc(N4C(=O)CCC4=O)c3)n2)cc1 returned NR2E3 ag-1 1, Rev-erbA mod 24*, MC4R antag cAMP 14, PG9 binder 1, NR2E3 ag-2 -5, MC4R ag barr 1 and NR1D1 mod conf 14*.
For COC(=O)c1cccc(CC2(C)C(=O)Nc3ccc(OC(F)(F)F)cc32)c1 (centres undefined) the results were Rev-erbA mod 18*, MC4R antag cAMP -6, PG9 binder -2, NR2E3 ag-2 -16, MC4R ag barr 4 and NR1D1 mod conf 15*.
Screening CCN(CC)CCNC(=O)Cn1c(-c2ccccn2)nc2ccccc21 returned NR2E3 ag-1 3, Rev-erbA mod 1, MC4R antag cAMP 4, PG9 binder -2, NR2E3 ag-2 4 and MC4R ag barr 0.
COCC(=O)N(Cc1cc2cc(C)ccc2[nH]c1=O)c1ccccc1 was read as NR2E3 ag-1 4, Rev-erbA mod 3, MC4R antag cAMP 5, PG9 binder 0, NR2E3 ag-2 -1 and MC4R ag barr 2.
Screening C=CCNC(=O)Cn1nnc(-c2ccc(-c3ccc(OC)cc3)cc2)n1 returned NR2E3 ag-1 -1, Rev-erbA mod 39*, MC4R antag cAMP 0, PG9 binder 0, NR2E3 ag-2 -40, MC4R ag barr 1 and NR1D1 mod conf 1.
For COc1ccc(C(=O)Nc2sc3c(c2C(=O)NCc2ccco2)CCCC3)cc1OC the results were NR2E3 ag-1 3, Rev-erbA mod 26*, MC4R antag cAMP 9, PG9 binder 1, NR2E3 ag-2 -28, MC4R ag barr -2 and NR1D1 mod conf 13.
CCNC(=O)Nc1ccc2c(c1)C(=O)N(C)[C@H]1CC[C@H](CC(=O)N[C@H](C)c3ccccc3)O[C@@H]1CO2 was read as Rev-erbA mod 80*, NR1D1 mod conf 55* and RORg DNA counter >40.
Screening COc1ccc(-n2nc3ccc(N)cc3n2)cc1Cl returned NR2E3 ag-1 2, Rev-erbA mod 4, MC4R antag cAMP -4, PG9 binder 1, NR2E3 ag-2 -110 and MC4R ag barr -1.
For CCN1C(=O)[C@H]2[C@@H](c3ccc(-c4cc(C(C)=O)cs4)cc3)N3CCCC[C@@]3(C(=O)OC)[C@H]2C1=O the results were NR2E3 ag-1 4, Rev-erbA mod 30*, MC4R antag cAMP 0, PG9 binder 0, NR2E3 ag-2 -24, MC4R ag barr 1 and NR1D1 mod conf 21*.
`O=C(OCC(=O)N1CCCc2ccccc21)c1cc(Br)ccc1O` gave NR2E3 ag-1 2, Rev-erbA mod 36*, MC4R antag cAMP 8, PG9 binder -1, NR2E3 ag-2 14, MC4R ag barr 0 and NR1D1 mod conf 26*.
`Cc1c(C(=O)NC2CCCCC2)sc2ncnc(N3CCN(c4ccccc4)CC3)c12` gave NR2E3 ag-1 0, Rev-erbA mod 39*, MC4R antag cAMP 4, PG9 binder 1, NR2E3 ag-2 -37, MC4R ag barr -1 and NR1D1 mod conf 16.
`O=C1Nc2ccccc2C(=O)N2[C@H](c3ccc(F)cc3)[C@@H]3C(=O)N(Cc4ccccc4)C(=O)[C@@H]3[C@H]12` gave NR2E3 ag-1 2, Rev-erbA mod 0, MC4R antag cAMP 4, PG9 binder 1, NR2E3 ag-2 -6 and MC4R ag barr 0.
For O=C(c1ccccc1Cl)N1CCC(Oc2cccnc2)CC1 the results were Rev-erbA mod -8.
`O=C(Nc1ccccc1F)c1cccc(C(=O)Nc2ccccc2F)c1` gave NR2E3 ag-1 -1, Rev-erbA mod 41*, MC4R antag cAMP 7, PG9 binder -3, NR2E3 ag-2 -19, MC4R ag barr -1 and NR1D1 mod conf -3.
`CCOC(=O)c1c(NC(=O)CSc2nc3ccccc3c(=O)n2-c2ccccc2)sc(C(C)=O)c1C` gave NR2E3 ag-1 4, Rev-erbA mod 140*, MC4R antag cAMP 9, PG9 binder 1, NR2E3 ag-2 -7, MC4R ag barr 0 and NR1D1 mod conf 15.
For CCOC(=O)c1c(C)[nH]c(=S)c(C#N)c1-c1ccc(OC)cc1 the results were NR2E3 ag-1 14, Rev-erbA mod -5, MC4R antag cAMP 2, PG9 binder 0, NR2E3 ag-2 0 and MC4R ag barr -4.
Screening CC(C)NCC(O)c1ccc(NS(C)(=O)=O)cc1 (centres undefined) returned NR2E3 ag-1 3, Rev-erbA mod 2, MC4R antag cAMP -2, PG9 binder 0, NR2E3 ag-2 -3 and MC4R ag barr -1.

Screens: PubChem, several laboratories
